Bioassay records from PubChem BioAssay.
MEX-5 binding = MEX-5 zinc finger RNA-binding disruptors – biochemical, C. elegans, fluorescence polarization, MLPCN library, primary screen; AID 1832, 2009; activity score (negative = inhibition of binding), % at 10 µM; 300,000 compounds, 0.38% hits; MEX-5/FITC-TCR2 RNA binding; active compounds read low; Zinc finger protein mex-5 (Caenorhabditis elegans), Q9XUB2;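 active = inhibition past about -25% in most replicates, and total fluorescence under double the plate's negative control median, limit read from the data; inconclusive = replicates evenly split on the limit, or fluorescence at least double controls; inactive = too little inhibition in most replicates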
IMP-1 inh = IMP-1 metallo-beta-lactamase inhibitors, primary screen, biochemical, epi-absorbance readout, Pseudomonas aeruginosa enzyme | metallo-beta-lactamase IMP-1 (Pseudomonas aeruginosa) | purified IMP-1, nitrocefin hydrolysis, epi-absorbance fluorescence | inhibition, % at 5.6 µM | 290,000 compounds, 0.45% hits | AID 1556, 2009;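 active = inhibition above the mean plus 3 SD of all compounds in the same screening run, cut at about 4.5% in these data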
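Assay system: purified IMP-1; Quantity: IMP-1 0.2 nM before substrate addition; Medium: HEPES buffer pH 7.1 with ZnSO4 and Brij 35; Incubation: 15 min enzyme–compound preincubation, then 25 min nitrocefin reaction, 25 °C; Signal: fluorescence quenching readout, ex 480/em 530 nm; Controls: DMSO with and without IMP-1; Repeats: singlicate testing.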
BCLXL inh = inhibitors of human Bcl-xL, primary screen, biochemical, fluorescence polarization, HTS | inhibition, % at 10.9 µM | Bcl-2-like protein 1 (Homo sapiens), Q07817 | GST-Bcl-xL / FITC-Bim BH3 peptide fluorescence polarization | 320,000 compounds, 0.7% hits;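 active = inhibition above the mean of all tested compounds plus 3 SD, cutoff set per campaign, cut at about 30% in these data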;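 note: inhibitors lower millipolarization by displacing the labeled peptide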
Target sequence (Q07817 whole entry, looked up): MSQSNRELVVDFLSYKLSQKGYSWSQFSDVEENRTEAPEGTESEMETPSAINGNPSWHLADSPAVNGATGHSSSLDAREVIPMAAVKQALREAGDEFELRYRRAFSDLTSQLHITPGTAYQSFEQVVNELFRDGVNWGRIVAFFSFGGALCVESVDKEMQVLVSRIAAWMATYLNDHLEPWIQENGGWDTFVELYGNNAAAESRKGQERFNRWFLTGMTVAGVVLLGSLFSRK
GLD-1 TGE inh = GLD-1/TGE RNA complex disruptors, primary screen, biochemical, fluorescence polarization; Female germline-specific tumor suppressor gld-1 (Caenorhabditis elegans), Q17339; inhibition, % at 5.96 µM; purified GLD-1 + fluorescein TGE RNA; 320,000 compounds, 0.44% hits;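 active = percent inhibition above a per-plate cutoff, the plate mean of test compounds plus 3 SD, cut at about 30% in these data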
VIM-2 inh = VIM-2 metallo-beta-lactamase inhibitors, primary screen, biochemical, epi-absorbance readout, Pseudomonas aeruginosa enzyme | purified VIM-2, nitrocefin hydrolysis, epi-absorbance fluorescence | inhibition, % at 5.6 µM | 290,000 compounds, 0.89% hits;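 active = inhibition above the mean of all tested compounds plus 3 SD, cutoff set per screening run, cut at about 7.5% in these data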;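 note: red hydrolysis product quenches plate fluorescence so inhibitors raise well fluorescence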
EBV gp42 inh = Epstein-Barr virus gp42 inhibitors, primary screen, biochemical, uHTS, fluorescence polarization | Glycoprotein 42 (Epstein-Barr virus (strain AG876)), Q1HVG2 | Fluorescence polarization binding assay, mP read-out | inhibition, % (tested at 21.74 µM) | 220,000 compounds, 0.42% hits; in the data active = inhibition above about 50%
Target sequence (Q1HVG2 whole entry, looked up): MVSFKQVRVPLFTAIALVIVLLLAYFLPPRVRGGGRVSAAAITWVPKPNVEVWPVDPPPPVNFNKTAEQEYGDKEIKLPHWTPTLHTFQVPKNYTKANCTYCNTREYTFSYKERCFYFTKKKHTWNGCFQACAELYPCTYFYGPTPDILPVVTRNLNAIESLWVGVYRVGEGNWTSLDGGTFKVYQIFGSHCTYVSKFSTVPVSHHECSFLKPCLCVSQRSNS
Each line names hits and unclear results; the compound was inactive in the other large screens. Rows were chosen to be rich in hits. Some 2.2% of all compounds tested hit in one or more screens of this group.

C/C(O)=c1/ccc2cccc3nc(C)nc1c23	MEX-5 binding -41, BCLXL inh 71, EBV gp42 inh 110
O=C(NCc1ccco1)c1cc2nc(-c3cccs3)cc(C(F)(F)F)n2n1	VIM-2 inh 8.6
CC(=NCCCn1ccnc1)C1=C(O)c2ccccc2C1=O	VIM-2 inh 12
Cc1ccc(OCCCCn2cnc3ccccc32)c(C)c1	IMP-1 inh 6.6
O=C(COC(=O)c1ccccc1O)Nc1ncc(Cl)cc1Cl	BCLXL inh 36
O=C(CNC(=O)c1ccc(Br)o1)NCC(=O)OCc1ccccc1	none (no result: IMP-1 inh, VIM-2 inh, EBV gp42 inh)
Cc1sc2nc(COC(=O)c3cccc(S(=O)(=O)N(C)c4ccccc4)c3)[nH]c(=O)c2c1C	BCLXL inh 38.9
O=C1c2cccc3cccc(c23)C(=O)N1c1ccc(O)cc1	VIM-2 inh 8.4 (no result: EBV gp42 inh)
Cc1cc(C(=O)C(C)OC(=O)C2=NNC(=O)CC2)c(C)n1-c1ccc(OC(F)F)cc1 (stereo not drawn)	IMP-1 inh 5.2
O=C(Nc1cc2c3c(c1)CC(=O)N3CCC2)C1CCCCC1	none (no result: IMP-1 inh, VIM-2 inh, EBV gp42 inh)
CSc1nc(C)cc(Oc2ccc(=O)[nH]n2)n1	none
N#CCCC(CCC#N)(CCC#N)c1cc[n+](CCc2ccccn2)cc1	none (no result: IMP-1 inh, VIM-2 inh, EBV gp42 inh)
COc1ccccc1NC(=O)NCc1ccc(C)n1C	VIM-2 inh 11 (no result: EBV gp42 inh)
CCCCc1ccc(/C=C2\C(=O)ON=C2c2ccccc2)s1	MEX-5 binding -33.0
Oc1ccc(Cl)cc1CNc1nccs1	IMP-1 inh 8.4 (no result: EBV gp42 inh)
CN1CCNC(=O)C1CC(=O)NCCc1ccccc1F (stereo not drawn)	none
CCCC(C)C(=O)Nc1nc(C)c(-c2csc(Nc3cc(Cl)ccc3C)n2)s1 (stereo not drawn)	IMP-1 inh 9.9
O=C(COC(=O)Cn1cnc2ccccc2c1=O)Nc1ccccc1OC(F)F	none (no result: MEX-5 binding, IMP-1 inh, BCLXL inh, VIM-2 inh, EBV gp42 inh)
COc1ccc(CCC(=O)NNC(=O)c2cc(Cl)ccc2OC)cc1	none (no result: EBV gp42 inh)
CCOC(=O)c1c(Nc2ccccc2N)cc(C)nc1C	EBV gp42 inh 81 (no result: MEX-5 binding)
COc1ccc(-c2ccc(C(=S)N3CCN(C(C)=O)CC3)o2)cc1	IMP-1 inh 8.5
COc1ccc(S(=O)(=O)N2CCc3ccccc32)cc1[N+](=O)[O-]	none (no result: EBV gp42 inh)
CCCc1[nH][nH]c(=O)c1C(c1ccccc1)C(C#N)C#N (stereo not drawn)	VIM-2 inh 9.1
CC(=O)NCCc1ccc(C(=O)COC(=O)c2cc(C)oc2C)cc1	none (no result: MEX-5 binding, IMP-1 inh, BCLXL inh, VIM-2 inh, EBV gp42 inh)
COc1ccc(Cc2nnc(SCC(=O)Nc3ccccc3)[nH]c2=O)cc1	none (no result: IMP-1 inh, VIM-2 inh, EBV gp42 inh)
C/C(=N\NC(=O)c1cccc(Br)c1)c1cccnc1	none (no result: BCLXL inh, GLD-1 TGE inh, EBV gp42 inh)
O=C(Nc1nc2ccccc2s1)c1cccc(S(=O)(=O)N2CCc3ccccc32)c1	none
Cc1ccc(C(=O)ONc2ccc(N=NC(=O)c3ccccc3O)cc2)cc1	EBV gp42 inh 93
O=C(O)c1ccc(N2CCCCCC2)c(N2C(=O)c3ccccc3C2=O)c1	none
O=c1oc2ccc(Cl)cc2nc1/C=C(\O)c1cccs1	MEX-5 binding -66.6
CC1CCc2sc(C(=O)NN)cc2C1 (stereo not drawn)	GLD-1 TGE inh 72
COc1cc2c(C(=O)N3CCN(C)CC3)c(C)n(-c3ccccc3)c2cc1Br	none
Cc1ccc(NC(=O)c2cccc(S(=O)(=O)N(C)C3CCCCC3)c2)nc1	none (no result: IMP-1 inh, VIM-2 inh, EBV gp42 inh)
O=C(Oc1ccccc1)c1c(Cl)cccc1P(=O)(O)O	VIM-2 inh 8.5
COc1ccccc1NC(=O)Cn1cncc1-c1ccc([N+](=O)[O-])cc1	none
Cc1ccc2nc(SCC(=O)Nc3nonc3C)[nH]c2c1	none (no result: EBV gp42 inh)
CCOc1cc(Br)c(/C=C2/C(=O)N(C)C(=S)N2CC(=O)OC)cc1OC	MEX-5 binding -32
COC(C(=O)N1CCC(n2nccc2NC(=O)C2CC2)CC1)c1ccccc1 (stereo not drawn)	none (no result: EBV gp42 inh)
CN1C(=O)/C(=C/c2ccccc2Cl)Sc2ccc(C(=O)NCc3cccnc3)cc21	none
COc1cc(NC(=O)Cn2c(-c3cncs3)nc3ccccc32)cc(OC)c1OC	VIM-2 inh 8.6
CC1CCC(CN2C(Nc3ccccc3)=NC[C@@H]2Cc2ccccc2)CC1 (stereo partly drawn)	none (no result: MEX-5 binding, IMP-1 inh, BCLXL inh, VIM-2 inh, EBV gp42 inh)
Cc1nc(CCNC(=O)CC2C(=O)NCCN2Cc2ccccc2)sc1C (stereo not drawn)	IMP-1 inh 5.0 (no result: EBV gp42 inh)
COc1ccc(-c2nc(CS(=O)(=O)CC(=O)NCCc3ccc(C)cc3)c(C)o2)cc1	IMP-1 inh 6.2 (no result: MEX-5 binding, EBV gp42 inh)
O=C(O)[C@@H]1CSC2c3ccccc3C(=O)N21 (stereo partly drawn)	IMP-1 inh 25.3 (no result: EBV gp42 inh)
Oc1ccc(N=Nc2nc(-c3ccccc3)c(-c3ccccc3)[nH]2)cc1	GLD-1 TGE inh 84.0
Cc1cnccc1CN(C)C(=O)CC1C(=O)NCCN1CC1CCCCC1 (stereo not drawn)	none
CCOC(=O)c1c(NC(C)=O)sc2c(OCC(O)CN(CC)CC)c(Br)ccc12 (stereo not drawn)	VIM-2 inh 9.3
COc1ccc(-c2cc(C(F)(F)F)nc(SCCC(=O)N3CCCC3)n2)cc1	none
CCOc1ncnc2c1sc1nc(C)cc(C)c12	none
CCCCOc1ccccc1C(=O)N(Cc1ccc(C)o1)C1CCS(=O)(=O)C1 (stereo not drawn)	none (no result: EBV gp42 inh)
Cc1cc(C)nc(CCNC(=O)c2cc(COc3c(C)cccc3C)on2)n1	none (no result: EBV gp42 inh)
CSc1c2c(nc3ncnn13)CCC2	none
CCOC(=O)/C(N=Nc1sc(C(=O)OC)c(C)c1C(=O)OCC)=C(\O)CCl	IMP-1 inh 4.7
O=C(NCc1ccco1)c1cnn2c(C(F)(F)F)cc(-c3ccccc3)nc12	none
Cc1nc2ccccc2c2oc(C(=O)N3CCCC(C)C3)cc12 (stereo not drawn)	VIM-2 inh 9.6 (no result: EBV gp42 inh)
COC(=O)\C(C(C)=O)=C(/C=C/C=C/N(C)C)N(C)C	BCLXL inh 31.6
CC(C)(C)OC(=O)N1Cc2[nH]c3ccccc3c2C[C@@H]1C(=O)O	none (no result: MEX-5 binding, IMP-1 inh, VIM-2 inh, EBV gp42 inh)
CCCc1nc2sc(C(=O)OCC)c(N)c2c2c1COC(C)(C)C2	IMP-1 inh 6.2
